Results as given in ChEMBL document CHEMBL1811919, “Effects of β-glucosidase hydrolyzed products of harpagide and harpagoside on cyclooxygenase-2 (COX-2) in vitro” (Bioorg Med Chem, 2011).
Active and inactive are the calls of the source. No cut-off for these calls is given here.

Key:
[1] = molecular target: T1, Prostaglandin G/H synthase 1 (Ovis aries) (UniProt P05979); conditions: 50 uM
T1 sequence (whole entry): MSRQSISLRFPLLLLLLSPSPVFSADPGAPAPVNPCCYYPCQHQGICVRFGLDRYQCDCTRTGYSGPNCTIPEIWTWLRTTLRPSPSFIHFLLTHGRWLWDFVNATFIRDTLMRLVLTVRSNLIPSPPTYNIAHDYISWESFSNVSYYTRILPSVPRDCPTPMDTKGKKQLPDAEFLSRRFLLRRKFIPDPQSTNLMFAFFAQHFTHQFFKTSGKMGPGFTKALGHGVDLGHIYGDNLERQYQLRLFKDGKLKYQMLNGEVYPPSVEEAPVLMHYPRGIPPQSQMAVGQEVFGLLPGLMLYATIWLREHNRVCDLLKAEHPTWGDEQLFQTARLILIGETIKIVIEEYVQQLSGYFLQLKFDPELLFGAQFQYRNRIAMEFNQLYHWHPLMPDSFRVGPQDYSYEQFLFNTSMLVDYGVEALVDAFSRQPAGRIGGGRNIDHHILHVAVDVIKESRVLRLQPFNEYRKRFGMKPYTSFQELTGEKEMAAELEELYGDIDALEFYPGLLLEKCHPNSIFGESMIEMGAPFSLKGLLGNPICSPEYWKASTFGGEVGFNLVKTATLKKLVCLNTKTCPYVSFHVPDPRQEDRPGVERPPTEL

RAW264.7 [2] = experiment: Cytotoxicity against mouse RAW264.7 cells at 2.5 to 100 uM after 18 hrs by MTT assay; assay type: cell-based; conditions: raw264.7, 18 h
Summary of the method: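 RAW 264.7 murine macrophages in 96-well plates co-incubated with compound or vehicle for 18 h. MTT added to […] final, then 4 h further incubation with DMSO; formazan read at 570 nm. Toxic if MTT metabolism more than 20% below control.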

[3] = molecular target: T1, Prostaglandin G/H synthase 1 (Ovis aries); experiment: Inhibition of ovine COX1 at 2.5 to 100 uM incubated for 10 mins by enzyme immunoassay
Summary of the method: (§1)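 Screening kit assay. Ovine COX-1 or human recombinant COX-2 with heme in reaction buffer, incubated with compound or DMSO for 10 min. Arachidonic acid added from a 10 mM stock, reaction 2 min at 37 °C. Stopped with 1 M HCl, then saturated SnCl2 for 5 min at room temperature. Prostaglandins quantified by EIA. Background from inactivated enzyme; DMSO taken as 100% activity. Mean ± SEM, Dunnett's test.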

[4] = molecular target: T2, Prostaglandin G/H synthase 2 (Homo sapiens) (UniProt P35354); experiment: (§2) Inhibition of human recombinant COX2 incubated for 10 mins by enzyme immunoassay
T2 sequence (whole entry): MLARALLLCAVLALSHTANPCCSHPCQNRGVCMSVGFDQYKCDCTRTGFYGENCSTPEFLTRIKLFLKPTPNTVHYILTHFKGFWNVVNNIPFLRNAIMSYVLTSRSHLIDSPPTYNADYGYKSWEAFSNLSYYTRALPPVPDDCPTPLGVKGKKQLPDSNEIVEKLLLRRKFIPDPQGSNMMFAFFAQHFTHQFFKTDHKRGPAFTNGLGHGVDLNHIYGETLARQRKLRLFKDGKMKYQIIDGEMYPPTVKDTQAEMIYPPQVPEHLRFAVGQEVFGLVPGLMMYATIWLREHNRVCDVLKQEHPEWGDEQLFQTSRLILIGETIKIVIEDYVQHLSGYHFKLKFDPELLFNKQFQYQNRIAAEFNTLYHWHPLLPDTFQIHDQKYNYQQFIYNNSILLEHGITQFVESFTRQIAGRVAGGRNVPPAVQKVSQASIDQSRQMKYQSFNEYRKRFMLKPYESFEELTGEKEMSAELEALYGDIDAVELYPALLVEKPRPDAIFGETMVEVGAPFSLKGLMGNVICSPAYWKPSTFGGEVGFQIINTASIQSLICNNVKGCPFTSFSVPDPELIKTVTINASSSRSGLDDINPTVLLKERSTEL
Summary of the method: as §1

[5] = molecular target: T3, Prostaglandin G/H synthase 2 (Homo sapiens, UniProt P35354); experiment: as §2
T3 sequence (P35354 whole entry): T2 sequence (whole entry)
Summary of the method: as §1

RAW264.7 [6] = experiment: Effect on basal COX-2 mRNA expression in mouse RAW264.7 cells at 20 uM by RT-PCR; assay type: functional, cell-based
RAW264.7 [7] = experiment: Effect on basal COX-2 mRNA expression in mouse RAW264.7 cells at 100 uM by RT-PCR; assay type: functional, cell-based
RAW264.7 [8] = experiment: Inhibition of LPS-induced COX-2 mRNA expression in mouse RAW264.7 cells at 100 uM pre-incubated for 3 hrs before LPS challenge measured 24 hrs post LPS challenge by RT-PCR; assay type: functional
Summary of the method: (§3)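 RAW 264.7 cells seeded at 2 × 10⁵ per well and grown to confluence, treated with compound or vehicle for 3 h, then stimulated with LPS 1 µg/ml for 24 h. Total RNA extracted; SYBR real-time RT-PCR, 40 cycles of 95 °C 15 s / 60 °C 1 min, samples in duplicate. Quantified by 2^-ΔΔCt, normalized to β-actin, fold change relative to untreated cells. TPCK 20 µM positive control.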

RAW264.7 [9] = experiment: Inhibition of LPS-induced nitric oxide production in mouse RAW264.7 cells at 2.5 to 100 uM pre-incubated for 20 mins before LPS challenge measured 18 hrs post LPS challenge by Griess method; assay type: functional, cell-based
Summary of the method: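 RAW264.7 cells at 2 × 10⁵ per well pretreated with compound, aminoguanidine or vehicle for 20 min, then co-incubated with LPS 1 µg/ml for a further 18 h. Supernatant mixed with Griess reagent (1% sulfanilamide, 0.1% naphthylethylenediamine) for nitrite read-out.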

RAW264.7 [10] = experiment: Inhibition of LPS-induced TNFalpha production in mouse RAW264.7 cells at 2.5 to 100 uM pre-incubated for 30 mins before LPS challenge measured 6 hrs post LPS challenge by ELISA; assay type: functional, cell-based
Summary of the method: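 RAW264.7 cells at 2 × 10⁵ per well pretreated with compound, dexamethasone or vehicle for 30 min, then co-incubated with LPS 100 ng/ml for a further 6 h before TNF-α measurement.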

RAW264.7 [11] = experiment: Inhibition of LPS-induced COX-2 mRNA expression in mouse RAW264.7 cells at 20 uM pre-incubated for 3 hrs before LPS challenge measured 24 hrs post LPS challenge by RT-PCR; assay type: functional
Summary of the method: as §3

RAW264.7 [12] = experiment: Inhibition of LPS-induced TNFalpha production in mouse RAW264.7 cells pre-incubated for 30 mins before LPS challenge measured 6 hrs post LPS challenge by ELISA; assay type: functional, cell-based
Summary of the method: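 RAW264.7 macrophages at 2 × 10⁵ cells/well, pretreated with test compound, dexamethasone or vehicle for 30 min, then co-incubated with LPS (100 ng/ml) for a further 6 h. Concentrations tested 2.5–100 μM.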

RAW264.7 [13] = experiment: Inhibition of LPS-induced nitric oxide production in mouse RAW264.7 cells pre-incubated for 20 mins before LPS challenge measured 18 hrs post LPS challenge by Griess method; assay type: functional, cell-based
Summary of the method: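 RAW264.7 cells at 2 × 10⁵ cells/well, pretreated with test compound, aminoguanidine or vehicle for 20 min, then LPS co-incubation for a further 18 h. Supernatant mixed with Griess reagent (1% sulfanilamide plus 0.1% naphthylethylenediamine). Concentrations tested 2.5–100 μM.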

[14] = molecular target: T2, Prostaglandin G/H synthase 2 (Homo sapiens); experiment: Inhibition of human recombinant COX2 at 2.5 to 100 uM incubated for 10 mins by enzyme immunoassay
Summary of the method: as §1

Row | SMILES | Activity (RAW264.7 [2]) | inhibition [3] | Activity (RAW264.7 [6]) | Activity (RAW264.7 [7]) | inhibition (RAW264.7 [9]) | inhibition (RAW264.7 [10]) | also measured
1 | CC(=O)Oc1ccccc1C(=O)O | – | – | – | – | – | – | inhibition [1]: Active
2 | C[C@]1(O)C[C@@H](O)[C@]2(O)C=CO[C@@H](O[C@@H]3O[C@H](CO)[C@@H](O)[C@H](O)[C@H]3O)[C@@H]21 [HARPAGIDE] | Non-toxic | – | – | – | – | – | –
3 | C[C@]1(O)C[C@@H](O)[C@](O)(CC=O)[C@@H]1C=O | Non-toxic | inactive | inactive | inactive | inactive | inactive | inhibition [4]: Dose-dependent effect; IC50 [5]: 43.3 µM; inhibition at 100 µM (RAW264.7 [8]): 47.6%
4 | Cc1ccc(S(=O)(=O)N[C@@H](Cc2ccccc2)C(=O)CCl)cc1 [TPCK] | – | – | – | – | – | – | inhibition at 20 µM (RAW264.7 [11]): 59.5%
5 | N=C(N)NN | – | – | – | – | – | – | inhibition (RAW264.7 [12]): Active; inhibition (RAW264.7 [13]): Active
6 | C[C@]1(OC(=O)/C=C/c2ccccc2)C[C@@H](O)[C@]2(O)C=CO[C@@H](O[C@@H]3O[C@H](CO)[C@@H](O)[C@H](O)[C@H]3O)[C@@H]21 [HARPAGOSIDE] | Non-toxic | inactive | inactive | inactive | inactive | inactive | inhibition [14]: inactive; inhibition (RAW264.7 [8]): inactive
7 | C[C@@H]1C[C@H]2[C@@H]3CCC4=CC(=O)C=C[C@]4(C)[C@@]3(F)[C@@H](O)C[C@]2(C)[C@@]1(O)C(=O)CO | – | – | – | – | – | – | inhibition (RAW264.7 [12]): Active; inhibition (RAW264.7 [13]): Active
8 | C[C@]1(O)C[C@@H](O)[C@]2(O)C=CO[C@@H](O[C@H]3O[C@H](CO)[C@@H](O)[C@H](O)[C@H]3O)[C@@H]21 | – | inactive | inactive | inactive | inactive | inactive | inhibition [14]: inactive; inhibition (RAW264.7 [8]): inactive
